Compound activity deposited in PubChem by several laboratories.
Compounds with a hit are over-represented: about 1.7% of the library has one in this group of screens.
EBNA-1 inhibitor: EBNA-1 DNA-binding inhibitors, primary screen, biochemical, fluorescence polarization | inhibition, % at 14.8 µM | hit rate 0.34% among 300,000 | AID 1950, 2009; in the data active = inhibition above about 28%
MEX-5 binding: MEX-5 zinc finger RNA-binding disruptors – biochemical, C. elegans, fluorescence polarization, MLPCN library, primary screen; Zinc finger protein mex-5 (Caenorhabditis elegans), Q9XUB2; AID 1832, 2009; activity score (negative = inhibition of binding), % at 10 µM; MEX-5/FITC-TCR2 RNA binding; active compounds read low; hit rate 0.38% among 300,000;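 active = inhibition past about -25% in most replicates, and total fluorescence under double the plate's negative control median, limit read from the data; inconclusive = replicates evenly split on the limit, or fluorescence at least double controls; inactive = too little inhibition in most replicates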;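 note: 0% = DMSO and -100% = 5 µM competing unlabeled TCR2 RNA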
EBV gp42 block: Epstein-Barr virus gp42 inhibitors, primary screen, biochemical, uHTS, fluorescence polarization; inhibition, % (tested at 21.74 µM); hit rate 0.42% among 220,000; Fluorescence polarization binding assay, mP read-out; AID 1085, 2008; in the data active = inhibition above about 50%
Target sequence (Q1HVG2 whole entry, looked up): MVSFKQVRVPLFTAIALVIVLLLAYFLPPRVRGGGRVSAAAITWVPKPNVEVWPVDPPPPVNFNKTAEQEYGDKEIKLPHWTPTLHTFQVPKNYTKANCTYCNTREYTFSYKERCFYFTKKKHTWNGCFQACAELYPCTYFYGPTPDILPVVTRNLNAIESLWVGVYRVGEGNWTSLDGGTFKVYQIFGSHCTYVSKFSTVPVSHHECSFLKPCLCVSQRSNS
ZTA DNA inh: ZTA (EBV) inhibition in EBNA-1 counter-screen; inhibition, % at 11 µM; hit rate 0.15% among 320,000; ZTA-DNA binding, fluorescence polarization; in the data active = inhibition above about 33%
Target sequence (P03206 whole entry, looked up): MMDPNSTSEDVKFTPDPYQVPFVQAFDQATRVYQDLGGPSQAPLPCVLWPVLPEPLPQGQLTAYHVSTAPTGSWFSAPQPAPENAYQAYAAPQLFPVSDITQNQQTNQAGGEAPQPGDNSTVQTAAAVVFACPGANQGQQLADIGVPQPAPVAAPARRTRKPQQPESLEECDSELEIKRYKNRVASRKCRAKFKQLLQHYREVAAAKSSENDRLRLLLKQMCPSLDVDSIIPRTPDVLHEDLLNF
NS3 helicase inh: inhibitors of HCV NS3 helicase, primary screen, biochemical, Cy5 molecular beacon fluorescence; Hepatitis C virus NS3 helicase; NS3 helicase DNA unwinding; inhibition, % at 10.9 µM; hit rate 0.56% among 290,000; AID 1800, 2009;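 active = inhibition above the mean of all tested compounds plus 3 SD, set per campaign, cut at about 35% in these data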;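 note: 0% = DMSO wells and 100% = thioflavine S control wells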
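Control set: DMSO versus 110 µM thioflavine S; Material: NS3 helicase fragment of HCV; Measured by: Cy5 fluorescence at 0 and 60 min, beacon hairpin quenching; Read-out basis: percent inhibition from t60/t0 fluorescence ratio; Times: reaction time 60 min, 25 °C; Repeats: single replicate; Compound dosing: single dose, 10.9 µM nominal final, DMSO 0.8% final.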
core dimer inh: inhibitors of HCV core protein dimerization, primary screen, biochemical, TR-FRET, high-throughput. TR-FRET GST/Flag-core106 dimerization, 1536-well. hit rate 0.33% among 300,000. AID 1899, 2009. inhibition, % at 5 µM;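 active = inhibition above the mean of all tested compounds plus 3 SD, set per screening campaign, cut at about 45% in these data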
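Material: Tagged HCV core106 pair (GST and Flag) | Amount: GST-core106 13.5 nM, Flag-core106 17 nM | Medium: KF-containing HEPES buffer, pH 7.45, DTT, CHAPS, BSA | Reagent: Eu donor and XL665 acceptor anti-tag antibodies | Schedule: 4 h at 22.5 °C | Technique: Time-resolved FRET, ex 340 nm, em 617 and 671 nm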
Starred values were filed as active, the others as inactive; ? = inconclusive; . = no result given; + = active, no number.

SMILES	EBNA-1 inhibitor	MEX-5 binding	EBV gp42 block	ZTA DNA inh	NS3 helicase inh	core dimer inh
Cc1cc(C)c2nc(NNC(=O)c3ccc(S(=O)(=O)N4CCc5ccccc5C4)cc3)sc2c1	0.9	-1.3	2.8	5.5	-1.8	51.8*
COCCn1c(=NC(=O)C2COc3ccccc3O2)sc2cc(S(N)(=O)=O)ccc21 (stereo unspecified)	-9.5	-3.2	-8.9	1.5	-1.1	-0.7
CCn1c(SCC(=O)NC(=O)NCc2ccco2)nc2sc(C)c(C)c2c1=O	27.9*	2.8	11.3	-11.2	8.7	51.2*
Cc1cc(/C=N/Nc2ccc([N+](=O)[O-])cn2)c(C)n1-c1ccc(C(=O)O)cc1	2.7	-2.4	61.4*	-13.0	32.2	-18.9
CCOC(=O)N1CCN(c2nc3ccccc3nc2C(C#N)S(=O)(=O)c2ccc(C)cc2)CC1 (stereo unspecified)	14.2	-34.9*	5.3	2.6	-0.7	-1.5
O=[N+]([O-])c1ccc(Cl)c2c1C1C=CCC1C(c1ccccn1)N2 (stereo unspecified)	12.6	-3.0	-5.2	-0.5	21.8	58.4*
Cc1ccccc1C(=O)Nc1scc(-c2ccc(Br)cc2)c1C(=O)O	4.7	-1.4	.	4.8	.	23.9
O=C(c1ccco1)N1CCN(c2ccc([N+](=O)[O-])cn2)CC1	-0.2	-0.5	.	8.8	4.9	8.0
CN(C(=O)COC(=O)c1ccc(F)c(S(=O)(=O)N2CCOCC2)c1)C1CCS(=O)(=O)C1 (stereo unspecified)	0.3	0.2	.	-10.4	.	-11.6
Cc1nnc(SCC(=O)NC(=O)NCc2ccco2)n1Cc1ccccc1	1.1	1.6	21.5	-0.5	9.3	62.4*
O=C(/C=C\Nc1cccc(F)c1)c1ccc2c(c1)OCO2	39.8*	1.7	-10.4	9.4	-5.4	-3.1
Cc1ccc(-n2ncc3c(NNC(=O)Cc4ccccc4)ncnc32)cc1	4.1	-1.7	1.8	-0.6	0.3	3.6
Cc1nnc(NC(=O)CSc2nnc(Cc3cccn3C)n2CCc2ccccc2)s1	1.7	-2.1	-5.5	9.1	17.2	1.1
Cc1cc(OC(=O)c2ccc(Cl)cc2Cl)c([N+](=O)[O-])c(=O)[nH]1	5.0	2.1	.	10.6	-14.4	-3.5
O=C(Nc1ccc2nc(-c3ccco3)c(-c3ccco3)nc2c1)N1CCN(c2ccccn2)CC1	-0.6	-30.2*	-2.5	-3.2	16.7	24.5
C#CCN(Cc1ccccc1)S(=O)(=O)C=C	.	.	.	21.0	.	.
Cc1cc([N+](=O)[O-])cc2c1NC(c1ccccn1)C1CC=CC21 (stereo unspecified)	1.7	-2.8	-10.6	6.1	9.0	49.4*
N#C/C(=C\c1cc(O)c(O)c(O)c1)C(N)=O	0.0	-26.8*	-54.3	9.3	9.0	-23.2
CCOC(=O)N1CCN(c2ccc(S(=O)(=O)N3CCC(C)CC3)cc2[N+](=O)[O-])CC1	.	.	.	-7.3	.	.
Cc1ccc(C)n1-c1sc2c(c1C(=O)O)CCCC2	-2.9	-1.3	3.2	-5.5	33.0	-3.2
CS(=O)(=O)N1CCN(c2ccc(NC(=O)C(c3ccccc3)c3ccccc3)cc2)CC1	1.8	3.9	-1.7	6.8	-10.0	10.6
COc1ccc(C(=O)N(Cc2ccco2)Cc2cc3cc(C)ccc3[nH]c2=O)cc1OC	-1.1	0.4	.	-19.8	6.3	1.6
O=C1/C(=N\S(=O)(=O)c2cccs2)C([n+]2cccc(Cc3ccccc3)c2)=C([O-])c2ccccc21	4.8	?	142.3*	-2.6	-1.8	-7.4
Cc1ccc(C)c(N2CCN(S(=O)(=O)c3ccc4[nH]c(=O)ccc4c3)CC2)c1	7.0	-0.8	.	-1.1	-6.3	46.0*
CC(=O)Oc1ccccc1C(=O)OCCN=C1NS(=O)(=O)c2ccccc21	0.5	0.1	.	1.1	10.3	-9.7
SMILES	EBNA-1 inhibitor	MEX-5 binding	EBV gp42 block	ZTA DNA inh	NS3 helicase inh	core dimer inh
CN(C)c1ccc(/C=C/c2nc3ccccc3c(=O)[nH]2)cc1	-0.2	-33.2*	.	11.6	-6.5	0.1
COc1ccc(C(=O)NC(=S)Nc2ccc(S(=O)(=O)Nc3cc(OC)nc(OC)n3)cc2)cc1	-5.6	1.2	.	1.3	-1.9	10.0
Cc1cc(C2=NNC(=NC3CCCCC3)SC2)c(C)n1-c1c(C)n(C)n(-c2ccccc2)c1=O	1.0	2.8	-3.5	13.5	7.8	64.9*
O=C1c2cccc3cc([N+](=O)[O-])cc(c23)C(=O)N1/N=C/c1ccc(O)cc1O	-10.5	0.3	95.7*	-10.5	4.8	26.6
CC(C)CN1C(=O)C(=O)N(CC(=O)c2ccc3c(c2)CCCC3)C1=O	.	.	.	14.1	.	.
CCCCN1CCC(COC(=O)c2cc(Cl)c(N)c3c2OCCO3)CC1	-4.8	.	.	1.2	.	-0.7
Cc1ccc(NC(=O)CCCN2C(=O)/C(=C/C=C/c3ccccc3)SC2=S)cc1	6.4	1.1	-59.8	6.0	19.1	56.9*
CC[n+]1c(/C=C/N(C)c2ccccc2)n(-c2ccccc2)c2ccc(-c3nc4ccccc4s3)cc21	15.1	-2.8	.	42.0*	-31.9	-7.7
Cc1ccc(NC(=O)COC(=O)C2CC2(Cl)Cl)cc1C (stereo unspecified)	-5.1	-2.7	-4.0	-12.6	4.4	2.1
CCc1nc2sc3ccccc3c(=O)c2c(=O)n1Cc1ccco1	-0.7	-1.2	7.7	-3.0	22.2	1.4
NS(=O)(=O)c1ccc(N=Nc2c(=O)[nH]n3c(=O)c4c([nH]c23)CCCC4)cc1	-9.5	-83.5*	8.1	14.9	11.2	-25.7
COCCCn1c(SCC(=O)N2CCc3ccccc32)nnc1-c1ccoc1C	3.6	0.1	.	4.0	0.4	54.8*
COc1cccc(-c2c(C(=O)N/N=C(\C)c3ccco3)nnn2-c2nonc2N)c1	-3.7	-1.9	.	-13.0	4.7	1.2
CCC1CCc2sc(C(=O)OCC(=O)N(CCOC)c3c(N)n(Cc4ccccc4)c(=O)[nH]c3=O)cc2C1 (stereo unspecified)	16.2	4.3	.	0.4	.	7.8
Cc1ccc(NC(=O)C2CCC(N3C(=O)C4CCCCC4C3=O)CC2)cc1 (stereo unspecified)	2.2	0.0	.	-7.8	2.9	1.1
O=C(/C=C/c1ccco1)NC(=S)Nc1cccc(-c2nc3ccccc3s2)c1	-7.6	2.1	.	-3.2	23.5	51.9*
N#CCCN(C(=O)COC(=O)CNC(=O)c1cccs1)c1ccc(F)cc1	2.4	0.3	.	-14.2	.	-6.3
CCN1C/C(=C/c2cccs2)c2nc3ccccc3c(C(=O)O)c2C1	0.1	-27.0*	27.9	-16.3	-29.3	-6.5
C=CCn1c(SCC(=O)NCC2CCCO2)nc2scc(-c3ccco3)c2c1=O (stereo unspecified)	-1.6	0.1	-16.7	6.3	23.1	2.4
Cc1cc(C(=O)OCC(=O)c2ccc(Cl)c([N+](=O)[O-])c2)c2cccc(C)c2n1	-0.2	-0.7	2.4	6.0	12.5	46.4*
CCCNC(=O)COC(=O)c1ccc(Cl)c(S(=O)(=O)N2CCCC2)c1	-0.5	-2.9	-5.1	1.7	-5.2	-7.9
Nc1nn2c(-c3ccccc3)cc(=O)[nH]c2c1N=Nc1ccc(Br)cc1	.	.	60.1*	.	9.6	.
O=C(/C=C/c1ccco1)NC(=S)Nc1cccc(-c2nc3ccccc3o2)c1	12.6	0.2	-35.5	15.3	31.4	56.0*
